Experimental data: article PMC4893941 (Journal of medicinal chemistry, 2016)

Assays:
[1] = test system: human hCMEC/D3 brain endothelial cell monolayers; assay: BBB permeability across hCMEC/D3 cell monolayers; assay type: in vitro ADME; details: hCMEC/D3 monolayer; for Pe (permeability coefficient): 50 μM in transport buffer, 0–45 min
Method in brief: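 hCMEC/D3 cells were grown 48 h on 0.4 μm PET Transwell inserts in EBM-2 with 5% FBS, hydrocortisone, ascorbate, lipid concentrate, HEPES and bFGF. Monolayers were checked by microscopy. Test compound or lucifer yellow (50 μM) in HBSS/HEPES/pyruvate transport buffer was added to the upper chamber at 37 °C. Inserts were moved to fresh buffer at 10 and 25 min, and the lower chamber was sampled at 10, 25 and 45 min. Fluorescence was read at 485/590 nm (compound) or 425/538 nm (LY) against standard curves. Pe came from clearance-slope fits, cell inserts minus cell-free inserts, in triplicate.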

[2] = Octanol–water partition coefficients; assay type: physicochemical; details: 1-octanol/water partition, UV–vis absorbance
Method in brief: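 Octanol and water were mutually presaturated. A 64 μM stock of test compound in water-saturated octanol was vortexed 10 min with water. After phase separation, the octanol layer was diluted and its UV–vis absorbance read. log P was calculated from octanol absorbance before versus after partitioning and the water/octanol phase volumes.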

human glioma T98G cells = assay: Time-dependent cellular uptake; assay type: cell-based; details: 10 μM; for cellular uptake after 24 h, fold higher than 7: relative to BODIPY 7
Method in brief: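 T98G glioma cells were seeded at 15 000/well in EMEM with 10% FBS and grown 24 h. They were then exposed to 10 μM test compound for 0, 1, 2, 4, 8 or 24 h, PBS-washed and lysed in 0.25% Triton X-100/PBS. Fluorescence at 485/590 nm was read against compound standard curves (0.3125–10 μM). Cell number came from a CyQuant cell standard curve, and uptake was expressed as nM per cell.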

Pe (permeability coefficient) [1]	log P [2]	Pe relative to LY ([1]; relative to lucifer yellow) [fold]	Substance	cellular uptake at 24 h (human glioma T98G cells) [nM/cell]	cellular uptake after 24 h, fold higher than 7 (human glioma T98G cells)
2.2 ± 0.8 × 10^−5 cm/s			lucifer yellow [LY, reference compound]		
5.4 ± 0.6 × 10^−5 cm/s	1.93		8-(1,2-Carboranyl-1-thio)-3-chloro-2-ethyl-1,3,6,7-tetramethyl-BODIPY [6b]	0.46 ± 0.06	135 fold
16.4 ± 3.3 × 10^−5 cm/s	1.50	7	8-(1,2-Carboranyl-1-thio)-BODIPY [1b]	0.23 ± 0.05	67 fold
	2.11		8-[4-(2-Methyl-1,2-carboranyl)methylphenyl]-BODIPY [compound 4]	0.41 ± 0.03	118 fold
6.0 ± 1.0 × 10^−5 cm/s	1.69		8-(1,2-Carboranyl-1-thio)-1,3-dimethyl-BODIPY [2b]	0.36 ± 0.03	106 fold
2.6 ± 0.9 × 10^−5 cm/s	1.95		8-(1,2-Carboranyl-1-thio)-2-ethyl-1,3,6,7-tetramethyl-BODIPY [5b]	1.5 ± 0.05	about 436 fold
